Measured values taken from PMC5970965 (Prostaglandins & other lipid mediators, 2018).

How the values were obtained:
[1] = molecular target: T1, Human sEH (Homo sapiens, UniProt P34913); assay: human sEH inhibition assay, fluorescent substrate CMNPC; assay type: biochemical
T1 sequence (P34913 1-555): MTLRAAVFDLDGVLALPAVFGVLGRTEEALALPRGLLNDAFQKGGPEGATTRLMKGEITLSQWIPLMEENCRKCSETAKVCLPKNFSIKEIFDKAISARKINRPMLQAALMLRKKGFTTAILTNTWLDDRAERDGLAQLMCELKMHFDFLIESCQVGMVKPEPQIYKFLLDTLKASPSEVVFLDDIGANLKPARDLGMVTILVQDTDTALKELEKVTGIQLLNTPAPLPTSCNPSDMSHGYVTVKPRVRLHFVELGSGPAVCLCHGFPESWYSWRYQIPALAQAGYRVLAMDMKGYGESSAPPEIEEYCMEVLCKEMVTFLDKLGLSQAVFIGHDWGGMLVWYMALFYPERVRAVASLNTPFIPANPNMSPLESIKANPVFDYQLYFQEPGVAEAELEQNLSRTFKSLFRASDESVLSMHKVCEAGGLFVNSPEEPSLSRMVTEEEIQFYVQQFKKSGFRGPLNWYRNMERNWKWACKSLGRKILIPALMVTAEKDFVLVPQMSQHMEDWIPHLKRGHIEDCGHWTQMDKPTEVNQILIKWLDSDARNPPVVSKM

[2] = molecular target: T2, fatty acid amide hydrolase (FAAH) (Homo sapiens, UniProt O00519); assay: FAAH inhibition assay, substrate OMP; assay type: biochemical
T2 sequence (O00519 1-579): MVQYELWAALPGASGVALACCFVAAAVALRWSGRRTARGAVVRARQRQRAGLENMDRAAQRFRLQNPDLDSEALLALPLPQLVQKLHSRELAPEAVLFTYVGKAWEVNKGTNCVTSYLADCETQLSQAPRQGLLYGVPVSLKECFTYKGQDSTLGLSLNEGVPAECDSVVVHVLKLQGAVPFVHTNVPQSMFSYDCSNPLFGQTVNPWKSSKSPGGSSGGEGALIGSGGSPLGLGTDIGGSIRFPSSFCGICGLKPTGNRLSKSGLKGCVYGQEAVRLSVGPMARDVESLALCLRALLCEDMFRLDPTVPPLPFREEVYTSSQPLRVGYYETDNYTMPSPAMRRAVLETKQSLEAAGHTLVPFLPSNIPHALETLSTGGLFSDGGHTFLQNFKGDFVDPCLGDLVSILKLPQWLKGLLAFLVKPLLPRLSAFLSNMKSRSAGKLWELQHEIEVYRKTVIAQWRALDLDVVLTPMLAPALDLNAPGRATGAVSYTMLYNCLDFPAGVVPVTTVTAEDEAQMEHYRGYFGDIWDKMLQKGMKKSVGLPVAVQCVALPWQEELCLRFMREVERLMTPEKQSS
Summary of the method: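 FAAH activity was followed fluorimetrically (excitation 303 nm, emission 394 nm) at 37 °C using N-(6-methoxypyridin-3-yl)octanamide (OMP) at a final concentration of 50 μM. The reaction buffer was 0.1 M sodium phosphate, pH 8, containing 0.1 mg/mL BSA. Each experiment was run in triplicate, and values are given as average ± SD.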

[3] = molecular target: T3, rat sEH enzyme (Rattus norvegicus, UniProt P80299); assay: rat sEH inhibition assay; assay type: biochemical
T3 sequence (P80299 1-554): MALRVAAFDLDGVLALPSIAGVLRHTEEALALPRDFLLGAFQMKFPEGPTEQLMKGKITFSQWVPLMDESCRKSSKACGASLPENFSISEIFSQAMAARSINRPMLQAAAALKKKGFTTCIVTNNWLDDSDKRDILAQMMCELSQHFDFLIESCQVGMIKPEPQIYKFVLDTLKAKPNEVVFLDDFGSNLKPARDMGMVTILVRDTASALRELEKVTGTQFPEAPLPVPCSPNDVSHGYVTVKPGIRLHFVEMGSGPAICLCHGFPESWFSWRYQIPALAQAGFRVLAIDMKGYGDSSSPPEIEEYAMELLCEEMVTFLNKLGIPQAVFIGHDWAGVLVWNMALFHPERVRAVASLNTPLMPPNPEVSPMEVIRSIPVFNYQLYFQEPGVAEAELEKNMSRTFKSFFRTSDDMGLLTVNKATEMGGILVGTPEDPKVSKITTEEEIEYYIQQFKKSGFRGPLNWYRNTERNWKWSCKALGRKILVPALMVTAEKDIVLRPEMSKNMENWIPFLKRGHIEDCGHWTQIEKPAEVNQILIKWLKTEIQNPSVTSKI

[4] = human liver microsomal metabolic stability; assay type: in vitro ADME; conditions: both, human liver microsomes
[5] = rat liver microsomal metabolic stability; assay type: in vitro ADME; conditions: for half-life / microsomal CLint: both, rat, rat liver microsomes; for microsomal CLint: app (rat liver microsomes)
[6] = cited from earlier work
[7] = apparent intrinsic clearance, CLint = k/P

Row | Structure (SMILES) | IC50 [1] | IC50 [2] | IC50 [3] | half-life [4] | microsomal CLint [4] | half-life [5] | microsomal CLint [5, 7] | CLint, app (human liver microsomes), previously published value in parenthesis [6] | CLint, app (rat liver microsomes) [5, 7]
1 | Cc1ccc(S(=O)(=O)N2CCC(C(=O)Nc3ccc4cc(C(=O)O)ccc4c3)CC2)c(C)c1 [Compound 3, 6-(1-((2,4-dimethylphenyl)sulfonyl)piperidine-4-carboxamido)-2-naphthoic acid] | 0.085 µM | 23 µM | 0.141 ± 0.02 µM | 3.1 h | 7.5 µL/min/mg | 0.433 h | 53.3 µL/min/mg | 6.3 µL/min/mg | –
2 | [2H]c1c([2H])c(S(=O)(=O)N2CCC(C(=O)Nc3ccc4cc(C(=O)O)ccc4c3)CC2)c(C([2H])([2H])[2H])c([2H])c1C([2H])([2H])[2H] [Compound 3i, 6-(1-((2,4-bis(methyl-d3)phenyl-3,5,6-d3)sulfonyl)piperidine-4-carboxamido)-2-naphthoic acid] | 0.106 µM | 8.8 µM | – | > 4 h | < 5.8 µL/min/mg | > 1 h | ~20 µL/min/mg | – | <23.1 µL/min/mg
